Activity calls are given as the source filed them. The rule behind the calls is not given here.
Tests used:
[1] = Solubility at pH 7.4; assay type: physicochemical; conditions: buffer
HT-29 = test: Antitumor activity against human HT-29 cells xenografted in nude mouse assessed as tumor growth inhibition at 5 mg/kg, iv once weekly; assay type: functional, organism-based; set-up: dose 5 mg/kg
How it was run: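 HT29 cells from ATCC, cultured by standard methods, grown as tumors in nude mice and randomized into groups (n = 10). Agent formulated in 5% dextrose in water and given iv once weekly. Vehicle-dosed controls. Tumor growth was monitored and analyzed as previously described.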

[2] = Inhibition of PI3K
[3] = target: Serine/threonine-protein kinase mTOR (Homo sapiens) (UniProt P42345); test: Inhibition of mTOR
Plasma [4] = test: Stability in human plasma after 5 hrs; assay type: ADME, cell-free
Plasma [5] = test: Stability in mouse plasma after 5 hrs; assay type: ADME, cell-free
Plasma [6] = test: Stability in rat plasma after 5 hrs; assay type: ADME, cell-free
[7] = Stability in mouse plasma assessed as compound remaining after 120 mins relative to basal level; assay type: ADME, cell-free; conditions: read-out: Stability
How it was run: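 Compound was incubated in heparinized plasma at 37 °C for 2 h. Samples taken at various time points were quenched with acetonitrile, dried under nitrogen and reconstituted in methanol/water 20:80. Intact compound was quantified by LC/MS.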

U-87MG ATCC = test: Antitumor activity against human U87MG cells xenografted in nude mouse assessed as tumor growth inhibition at 3 mg/kg, iv once weekly; assay type: functional, organism-based; set-up: dose 3 mg/kg
How it was run: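 U87MG glioma xenografts in nude mice were staged and randomized (n = 10). Dosing was iv once weekly in D5W (days 0, 6 or days 0, 6, 13), with vehicle controls. Tumor volume was measured twice weekly.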

Plasma [8] = test: Stability in mouse plasma in presence of esterase inhibitor sodium fluoride; assay type: ADME, cell-free
How it was run: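 Compound was incubated in nude mouse plasma or whole blood at 37 °C for 2 h, with heparin or sodium fluoride/EDTA as anticoagulant. Time-point samples were quenched with acetonitrile, dried, reconstituted and analysed by LC/MS for parent and hydrolysis products.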

| inhibition [2] | inhibition [3] | Stability (Plasma [4]) | Stability (Plasma [5]) | Stability (Plasma [6]) | remaining at 2 h [7] | Stability (Plasma [8]) | SMILES | solubility [1] | Activity (HT-29) | Activity (U-87MG ATCC) |
| --- | --- | --- | --- | --- | --- | --- | --- | --- | --- | --- |
| – | – | – | – | – | – | – | C=CCN(/C=C1\C(=O)O[C@H](COC)[C@@]2(C)C1=C(O)C(=O)C1=C2[C@H](OC(C)=O)C[C@]2(C)[C@@H](O)CC[C@@H]12)CC=C | > 100 µg/mL | – | – |
| – | – | – | – | – | – | – | COC[C@H]1OC(=O)/C(=C\N(C)CCCN(C)C)C2=C(O)C(=O)C3=C([C@H](OC(C)=O)C[C@]4(C)[C@@H](O)CC[C@@H]34)[C@]21C | > 10000 µg/mL | inactive | – |
| inactive | inactive | Stable | Stable | Stable | – | – | C=CCN(/C=C1\C(=O)O[C@H](COC)[C@@]2(C)C1=C(O)C(=O)C1=C2[C@H](OC(C)=O)C[C@]2(C)[C@@H](OC(=O)CCCCCCC(=O)O[C@@H]3CC[C@@H](C[C@@H](C)[C@@H]4CC(=O)[C@H](C)/C=C(\C)[C@@H](O)[C@@H](OC)C(=O)[C@H](C)C[C@H](C)/C=C/C=C/C=C(\C)[C@@H](OC)C[C@@H]5CC[C@@H](C)[C@@](O)(O5)C(=O)C(=O)N5CCCC[C@H]5C(=O)O4)C[C@H]3OC)CC[C@@H]12)CC=C | – | – | – |
| inactive | inactive | – | – | – | 4% | Stable | COC[C@H]1OC(=O)/C(=C\N(C)CCCN(C)C)C2=C(O)C(=O)C3=C([C@H](OC(C)=O)C[C@]4(C)[C@@H](OC(=O)CCCCC(=O)O[C@@H]5CC[C@@H](C[C@@H](C)[C@@H]6CC(=O)[C@H](C)/C=C(\C)[C@@H](O)[C@@H](OC)C(=O)[C@H](C)C[C@H](C)/C=C/C=C/C=C(\C)[C@@H](OC)C[C@@H]7CC[C@@H](C)[C@@](O)(O7)C(=O)C(=O)N7CCCC[C@H]7C(=O)O6)C[C@H]5OC)CC[C@@H]34)[C@]21C | – | – | Active |
| inactive | inactive | – | – | – | 15% | Stable | COC[C@H]1OC(=O)/C(=C\N(C)CCCN(C)C)C2=C(O)C(=O)C3=C([C@H](OC(C)=O)C[C@]4(C)[C@@H](OC(=O)CCC(=O)O[C@@H]5CC[C@@H](C[C@@H](C)[C@@H]6CC(=O)[C@H](C)/C=C(\C)[C@@H](O)[C@@H](OC)C(=O)[C@H](C)C[C@H](C)/C=C/C=C/C=C(\C)[C@@H](OC)C[C@@H]7CC[C@@H](C)[C@@](O)(O7)C(=O)C(=O)N7CCCC[C@H]7C(=O)O6)C[C@H]5OC)CC[C@@H]34)[C@]21C | – | – | Active |

Source: ChEMBL document CHEMBL1156776, “Hybrid inhibitors of phosphatidylinositol 3-kinase (PI3K) and the mammalian target of rapamycin (mTOR): design, synthesis, and superior antitumor activity of novel wortmannin-rapamycin conjugates” (J Med Chem, 2010)
